Columns and labels:
SK-MEL-2 = experiment: Antiproliferative activity against human SK-MEL-2 cells assessed as cell growth inhibition at 10 uM incubated for 48 hrs by sulforhodamine B assay relative to control; format: functional
Method in brief: (§1)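 NCI-60 single-dose screen at 10^-5 M. Cells grown in RPMI 1640 with 5% FBS and 2 mM L-glutamine, plated at 5,000–40,000 cells/well, and preincubated 24 h. Drug (DMSO stock) added and incubated 48 h at 37 °C, 5% CO2. Adherent cells fixed with cold TCA, stained with 0.4% SRB in 1% acetic acid, dye solubilized in 10 mM trizma base, A515 read. Percent growth taken against time-zero and untreated control.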

UO-31 = experiment: Antiproliferative activity against human UO-31 cells assessed as cell growth inhibition at 10 uM incubated for 48 hrs by sulforhodamine B assay relative to control; format: functional; method in brief: as §1
MDA-MB-435 = experiment: Antiproliferative activity against human MDA-MB-435 cells assessed as cell growth inhibition at 10 uM incubated for 48 hrs by sulforhodamine B assay relative to control; format: functional; method in brief: as §1
SF-268 = experiment: Antiproliferative activity against human SF-268 cells assessed as cell growth inhibition at 10 uM incubated for 48 hrs by sulforhodamine B assay relative to control; format: functional; method in brief: as §1
HCT-116 = experiment: Antiproliferative activity against human HCT-116 cells assessed as cell growth inhibition at 10 uM incubated for 48 hrs by sulforhodamine B assay relative to control; format: functional
Method in brief: (§2)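 NCI-60 one-dose prescreen at 10^-5 M. Cells grown in RPMI 1640 with 5% FBS and 2 mM glutamine, preincubated 24 h, then exposed 48 h at 37 °C. Adherent lines TCA-fixed, SRB-stained, A515 read. Growth percent relative to time-zero and control; negative values mean cell kill.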

OVCAR-8 = experiment: Antiproliferative activity against human OVCAR-8 cells assessed as cell growth inhibition at 10 uM incubated for 48 hrs by sulforhodamine B assay relative to control; format: functional; method in brief: as §1
K562 = experiment: Antiproliferative activity against human K562 cells assessed as cell growth inhibition at 10 uM incubated for 48 hrs by sulforhodamine B assay relative to control; format: functional; method in brief: as §1
HOP-92 = experiment: Antiproliferative activity against human HOP-92 cells assessed as cell growth inhibition at 10 uM incubated for 48 hrs by sulforhodamine B assay relative to control; format: functional; method in brief: as §2
NCI-H522 = experiment: Antiproliferative activity against human NCI-H522 cells assessed as cell growth inhibition at 10 uM incubated for 48 hrs by sulforhodamine B assay relative to control; format: functional; method in brief: as §1
HT-29 = experiment: Antiproliferative activity against human HT-29 cells assessed as cell growth inhibition at 10 uM incubated for 48 hrs by sulforhodamine B assay relative to control; format: functional; method in brief: as §1
U-251 = experiment: Antiproliferative activity against human U-251 cells assessed as cell growth inhibition at 10 uM incubated for 48 hrs by sulforhodamine B assay relative to control; format: functional; method in brief: as §1
[1] = n-Octanol/phosphate buffer partition coefficient, logP of the compound at pH 7.4 incubated for 85 mins by shake-flask method; format: physicochemical
Method in brief: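 Octanol–water partition by shake-flask: n-octanol with 0.15 M phosphate buffer pH 7.4 at 10:1 volumes. Buffer-phase absorbance read before mixing, then shaken 50 min and centrifuged at 2500 rpm for 35 min. Buffer absorbance read again; P = (Ai−Af)/Af × Vw/Vo.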

MDA-MB-231 = experiment: Antiproliferative activity against human MDA-MB-231 cells assessed as cell growth inhibition at 10 uM incubated for 48 hrs by sulforhodamine B assay relative to control; format: functional; method in brief: as §1
SNB-19 = experiment: Antiproliferative activity against human SNB-19 cells assessed as cell growth inhibition at 10 uM incubated for 48 hrs by sulforhodamine B assay relative to control; format: functional; method in brief: as §1
LOX IMVI = experiment: Antiproliferative activity against human LOX IMVI cells assessed as cell growth inhibition at 10 uM incubated for 48 hrs by sulforhodamine B assay relative to control; format: functional; method in brief: as §1
ACHN = experiment: Antiproliferative activity against human ACHN cells assessed as cell growth inhibition at 10 uM incubated for 48 hrs by sulforhodamine B assay relative to control; format: functional
Method in brief: (§3)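 Single-dose NCI-60 prescreen at 10^-5 M. Cells in RPMI 1640 with 5% FBS and 2 mM L-glutamine, seeded 5,000–40,000 cells/well with 24 h preincubation, then drug exposure for 48 h at 37 °C under 5% CO2. Growth read by SRB staining of TCA-fixed cells at 515 nm against time-zero and untreated controls. Negative growth values denote cell kill.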

MOLT-4 = experiment: Antiproliferative activity against human MOLT-4 cells assessed as cell growth inhibition at 10 uM incubated for 48 hrs by sulforhodamine B assay relative to control; format: functional; method in brief: as §1
M14 = experiment: Antiproliferative activity against human M14 cells assessed as cell growth inhibition at 10 uM incubated for 48 hrs by sulforhodamine B assay relative to control; format: functional; method in brief: as §1
T47D = experiment: Antiproliferative activity against human T47D cells assessed as cell growth inhibition at 10 uM incubated for 48 hrs by sulforhodamine B assay relative to control; format: functional; method in brief: as §1
HCT-15 = experiment: Antiproliferative activity against human HCT-15 cells assessed as cell growth inhibition at 10 uM incubated for 48 hrs by sulforhodamine B assay relative to control; format: functional; method in brief: as §2
KM12 = experiment: Antiproliferative activity against human KM12 cells assessed as cell growth inhibition at 10 uM incubated for 48 hrs by sulforhodamine B assay relative to control; format: functional; method in brief: as §1
NCI-H460 = experiment: Antiproliferative activity against human NCI-H460 cells assessed as cell growth inhibition at 10 uM incubated for 48 hrs by sulforhodamine B assay relative to control; format: functional; method in brief: as §1
IGROV-1 = experiment: Antiproliferative activity against human IGROV-1 cells assessed as cell growth inhibition at 10 uM incubated for 48 hrs by sulforhodamine B assay relative to control; format: functional; method in brief: as §1
BT-549 = experiment: Antiproliferative activity against human BT-549 cells assessed as cell growth inhibition at 10 uM incubated for 48 hrs by sulforhodamine B assay relative to control; format: functional; method in brief: as §3
UACC-62 = experiment: Antiproliferative activity against human UACC-62 cells assessed as cell growth inhibition at 10 uM incubated for 48 hrs by sulforhodamine B assay relative to control; format: functional; method in brief: as §1
RPMI-8226 = experiment: Antiproliferative activity against human RPMI-8226 cells assessed as cell growth inhibition at 10 uM incubated for 48 hrs by sulforhodamine B assay relative to control; format: functional; method in brief: as §1
SF-539 = experiment: Antiproliferative activity against human SF-539 cells assessed as cell growth inhibition at 10 uM incubated for 48 hrs by sulforhodamine B assay relative to control; format: functional; method in brief: as §1
NCI-H23 = experiment: Antiproliferative activity against human NCI-H23 cells assessed as cell growth inhibition at 10 uM incubated for 48 hrs by sulforhodamine B assay relative to control; format: functional; method in brief: as §1
SR = experiment: Antiproliferative activity against human SR cells assessed as cell growth inhibition at 10 uM incubated for 48 hrs by sulforhodamine B assay relative to control; format: functional; method in brief: as §1
NCI-H322M = experiment: Antiproliferative activity against human NCI-H322M cells assessed as cell growth inhibition at 10 uM incubated for 48 hrs by sulforhodamine B assay relative to control; format: functional; method in brief: as §1
MCF7 = experiment: Antiproliferative activity against human MCF7 cells assessed as cell growth inhibition at 10 uM incubated for 48 hrs by sulforhodamine B assay relative to control; format: functional; method in brief: as §1
Hs-578T = experiment: Antiproliferative activity against human Hs-578T cells assessed as cell growth inhibition at 10 uM incubated for 48 hrs by sulforhodamine B assay relative to control; format: functional; method in brief: as §1
PC-3 = experiment: Antiproliferative activity against human PC-3 cells assessed as cell growth inhibition at 10 uM incubated for 48 hrs by sulforhodamine B assay relative to control; format: functional; method in brief: as §1
Malme-3M = experiment: Antiproliferative activity against human Malme-3M cells assessed as cell growth inhibition at 10 uM incubated for 48 hrs by sulforhodamine B assay relative to control; format: functional; method in brief: as §1
NCI/ADR-RES = experiment: Antiproliferative activity against human NCI/ADR-RES cells assessed as cell growth inhibition at 10 uM incubated for 48 hrs by sulforhodamine B assay relative to control; format: functional; method in brief: as §1
HOP-62 = experiment: Antiproliferative activity against human HOP-62 cells assessed as cell growth inhibition at 10 uM incubated for 48 hrs by sulforhodamine B assay relative to control; format: functional; method in brief: as §2
CCRF-CEM = experiment: Antiproliferative activity against human CCRF-CEM cells assessed as cell growth inhibition at 10 uM incubated for 48 hrs by sulforhodamine B assay relative to control; format: functional; method in brief: as §3
HL-60 = experiment: Antiproliferative activity against human HL-60 cells assessed as cell growth inhibition at 10 uM incubated for 48 hrs by sulforhodamine B assay relative to control; format: functional; method in brief: as §2
SN12C = experiment: Antiproliferative activity against human SN12C cells assessed as cell growth inhibition at 10 uM incubated for 48 hrs by sulforhodamine B assay relative to control; format: functional; method in brief: as §1
MDA-MB-468 = experiment: Antiproliferative activity against human MDA-MB-468 cells assessed as cell growth inhibition at 10 uM incubated for 48 hrs by sulforhodamine B assay relative to control; format: functional; method in brief: as §1
SK-MEL-5 = experiment: Antiproliferative activity against human SK-MEL-5 cells assessed as cell growth inhibition at 10 uM incubated for 48 hrs by sulforhodamine B assay relative to control; format: functional; method in brief: as §1

Question: Which inhibition at 10 µM (SK-MEL-2) does the source give for `CC(=O)c1ccc(-c2cn3ccnc3c(-c3ccc4ncn(C5CCCCC5)c4c3)n2)cc1` here?
Answer: 0.58%

Question: And the inhibition at 10 µM (UO-31)?
Answer: 23.1%

Question: And the inhibition at 10 µM (MDA-MB-435)?
Answer: 6%

Question: And the inhibition at 10 µM (SF-268)?
Answer: 5.01%

Question: What about the inhibition at 10 µM (HCT-116) of the same compound?
Answer: 15.8%

Question: What about the inhibition at 10 µM (OVCAR-8) of the same compound?
Answer: 6.38%

Question: And the inhibition at 10 µM (K562)?
Answer: 9.6%

Question: What about the inhibition at 10 µM (HOP-92) of the same compound?
Answer: 25%

Question: What about the inhibition at 10 µM (NCI-H522) of the same compound?
Answer: 10.4%

Question: And the inhibition at 10 µM (HT-29)?
Answer: 9.2%

Question: What about the inhibition at 10 µM (U-251) of the same compound?
Answer: 3.02%

Question: And the logD at 1.417 h [1]?
Answer: 2.06

Question: What about the inhibition at 10 µM (MDA-MB-231) of the same compound?
Answer: 7.65%

Question: And the inhibition at 10 µM (SNB-19)?
Answer: 3.96%

Question: And the inhibition at 10 µM (LOX IMVI)?
Answer: 14.5%

Question: And the inhibition at 10 µM (ACHN)?
Answer: 4.32%

Question: What about the inhibition at 10 µM (MOLT-4) of the same compound?
Answer: 14.3%

Question: What about the inhibition at 10 µM (M14) of the same compound?
Answer: 3.43%

Question: What about the inhibition at 10 µM (T47D) of the same compound?
Answer: 54.4%

Question: What about the inhibition at 10 µM (HCT-15) of the same compound?
Answer: 18.8%

Question: And the inhibition at 10 µM (KM12)?
Answer: 11.7%

Question: And the inhibition at 10 µM (NCI-H460)?
Answer: 7.12%

Question: What about the inhibition at 10 µM (IGROV-1) of the same compound?
Answer: 19.1%

Question: What about the inhibition at 10 µM (BT-549) of the same compound?
Answer: 4.68%

Question: What about the inhibition at 10 µM (UACC-62) of the same compound?
Answer: 18.5%

Question: What about the inhibition at 10 µM (RPMI-8226) of the same compound?
Answer: 20.8%

Question: And the inhibition at 10 µM (SF-539)?
Answer: 2.82%

Question: What about the inhibition at 10 µM (NCI-H23) of the same compound?
Answer: 8.6%

Question: What about the inhibition at 10 µM (SR) of the same compound?
Answer: 23.6%

Question: And the inhibition at 10 µM (NCI-H322M)?
Answer: 1.19%

Question: And the inhibition at 10 µM (MCF7)?
Answer: 12%

Question: What about the inhibition at 10 µM (Hs-578T) of the same compound?
Answer: 6.34%

Question: And the inhibition at 10 µM (PC-3)?
Answer: 17.9%

Question: What about the inhibition at 10 µM (Malme-3M) of the same compound?
Answer: 3.01%

Question: What about the inhibition at 10 µM (NCI/ADR-RES) of the same compound?
Answer: 4.17%

Question: What about the inhibition at 10 µM (HOP-62) of the same compound?
Answer: 7.41%

Question: What about the inhibition at 10 µM (CCRF-CEM) of the same compound?
Answer: 1.1%

Question: And the inhibition at 10 µM (HL-60)?
Answer: 2.65%

Question: And the inhibition at 10 µM (SN12C)?
Answer: 6.33%

Question: And the inhibition at 10 µM (MDA-MB-468)?
Answer: 0.73%

Question: And the inhibition at 10 µM (SK-MEL-5)?
Answer: 24.8%

Source: ChEMBL document CHEMBL5247578, “Effective synthesis of benzimidazoles-imidazo[1,2-a]pyrazine conjugates: A comparative study of mono-and bis-benzimidazoles for antitumor activity” (Eur J Med Chem, 2019)
